# Data: ChEMBL document CHEMBL1124808, “The synthesis and antiallergy activity of 1-(aryloxy)-4-(4-arylpiperazinyl)-2-butanol derivatives” (1990)
# Key:
# Type in all cases: functional
# [1] = tested on: Rattus norvegicus; assay: Percent change in volume of foot edema of test compound to that of positive control was determined at a dose of 31.6 mg/kg in rat; -26/-81
# [2] = tested on: Rattus norvegicus; assay: Percent change in volume of foot edema of test compound to that of positive control was determined at a dose of 10 mg/kg in rat
# [3] = tested on: Rattus norvegicus; assay: Percent change in volume of foot edema of test compound to that of positive control was determined at a dose of 31.6 mg/kg in rat
# [4] = tested on: Rattus norvegicus; assay: Percent change in volume of foot edema of test compound to that of positive control was determined at a dose of 10 mg/kg in rat; -67/-72
# [5] = tested on: Rattus norvegicus; assay: Percent change in volume of foot edema of test compound to that of positive control was determined at a dose of 3.16 mg/kg in rat; -52/-79
# [6] = tested on: Rattus norvegicus; assay: Percent change in volume of foot edema of test compound to that of positive control was determined at a dose of 31.6 mg/kg in rat; -90/-79
# [7] = species: Cavia porcellus; assay: Dose that protects 50% of guinea pig from collapse was determined in guinea pig anaphylaxis assay; details: read-out: PD50
# Method in brief: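 Guinea pigs dosed by gavage (10 mL/kg) with compound in 0.5% Tween 80/water; reference theophylline 100 mg/kg po. At 1–24 h, exposed in chamber to aerosolized 1% (w/v) egg albumin at 10 L air/min for up to 5 min; protected if no collapse within 5 min. PD50 by Litchfield and Wilcoxon.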
# [8] = tested on: Rattus norvegicus; assay: Percent change in volume of foot edema of test compound to that of positive control was determined at a dose of 10 mg/kg in rat; -70/-88
# [9] = tested on: Rattus norvegicus; assay: Percent change in volume of foot edema of test compound to that of positive control was determined at a dose of 31.6 mg/kg in rat; -91/-83
# [10] = tested on: Rattus norvegicus; assay: Oral Antiallergic activity in the passive foot anaphylaxis (PFA) assay of various amines at the dose of 3.16 mg/kg; -42/-78
# [11] = tested on: Rattus norvegicus; assay: Percent change in volume of foot edema of test compound to that of positive control was determined at a dose of 3.16 mg/kg in rat; -32/-93
# [12] = tested on: Rattus norvegicus; assay: Percent change in volume of foot edema of test compound to that of positive control was determined at a dose of 10 mg/kg in rat; -72/-83
# [13] = tested on: Rattus norvegicus; assay: Percent change in volume of foot edema of test compound to that of positive control was determined at a dose of 31.6 mg/kg in rat; -88/-83
# [14] = tested on: Rattus norvegicus; assay: Percent change in volume of foot edema of test compound to that of positive control was determined at a dose of 31.6 mg/kg in rat; -24/-58
# [15] = tested on: Rattus norvegicus; assay: Percent change in volume of foot edema of test compound to that of positive control was determined at a dose of 10 mg/kg in rat; -39/-78
# [16] = tested on: Rattus norvegicus; assay: Percent change in volume of foot edema of test compound to that of positive control was determined at a dose of 31.6 mg/kg in rat; -70/-84
# [17] = tested on: Rattus norvegicus; assay: Percent change in volume of foot edema of test compound to that of positive control was determined at a dose of 10 mg/kg in rat; -50/-62
# [18] = tested on: Rattus norvegicus; assay: Percent change in volume of foot edema of test compound to that of positive control was determined at a dose of 31.6 mg/kg in rat; […]/-78
# [19] = tested on: Rattus norvegicus; assay: Percent change in volume of foot edema of test compound to that of positive control was determined at a dose of 3.16 mg/kg in rat; +22/-62
# [20] = tested on: Rattus norvegicus; assay: Percent change in volume of foot edema of test compound to that of positive control was determined at a dose of 31.6 mg/kg in rat; -49/-44
# [21] = tested on: Rattus norvegicus; assay: Percent change in volume of foot edema of test compound to that of positive control was determined at a dose of 10 mg/kg in rat; -25/-44
# [22] = tested on: Rattus norvegicus; assay: Percent change in volume of foot edema of test compound to that of positive control was determined at a dose of 10 mg/kg in rat; -48/-68
# [23] = tested on: Rattus norvegicus; assay: Percent change in volume of foot edema of test compound to that of positive control was determined at a dose of 3.16 mg/kg in rat; -13/-68
# [24] = tested on: Rattus norvegicus; assay: Percent change in volume of foot edema of test compound to that of positive control was determined at a dose of 31.6 mg/kg in rat; -78/-78
# [25] = tested on: Rattus norvegicus; assay: Percent change in volume of foot edema of test compound to that of positive control was determined at a dose of 10 mg/kg in rat; -5/-59
# [26] = tested on: Rattus norvegicus; assay: Percent change in volume of foot edema of test compound to that of positive control was determined at a dose of 31.6 mg/kg in rat; -54/-67
# [27] = tested on: Rattus norvegicus; assay: Percent change in volume of foot edema of test compound to that of positive control was determined at a dose of 10 mg/kg in rat; -41/-59
# [28] = tested on: Rattus norvegicus; assay: Percent change in volume of foot edema of test compound to that of positive control was determined at a dose of 31.6 mg/kg in rat; -74/-67
# [29] = tested on: Rattus norvegicus; assay: Percent change in volume of foot edema of test compound to that of positive control was determined at a dose of 31.6 mg/kg in rat; -29/-47
# [30] = tested on: Rattus norvegicus; assay: Percent change in volume of foot edema of test compound to that of positive control was determined at a dose of 31.6 mg/kg in rat; -73/-65
# [31] = tested on: Rattus norvegicus; assay: Percent change in volume of foot edema of test compound to that of positive control was determined at a dose of 10 mg/kg in rat; -43/-81
compound,measurement,setting,value
O=C(O)C(=O)O.OC(CCN1CCCCC1)COc1ccccc1 (centres undefined),PFA,[1],-26
Cl.Cl.O=[N+]([O-])c1ccc(OCC(O)CCN2CCN(c3ccccc3)CC2)cc1 (centres undefined),PFA,[2],-28
same,PFA,[3],-92
Cl.Cl.OC(CCN1CCN(c2ccccn2)CC1)COc1ccc(F)cc1 (centres undefined),PFA,[4],-67
same,PFA,[5],-52
same,PFA,[6],-90
same,ED50,[7],13.9 mg/kg
COc1ccc(N2CCN(CCC(O)COc3ccc(F)cc3)CC2)cc1.Cl (centres undefined),PFA,[8],-70
same,PFA,[9],-91
same,PFA,[10],-42
same,ED50,[7],> 178 mg/kg
Cl.OC(CCN1CCN(c2ccc(F)cc2)CC1)COc1ccc(F)cc1 (centres undefined),PFA,[11],-32
same,PFA,[12],-72
same,PFA,[13],-88
same,ED50,[7],3.06 mg/kg
CN1CCN(CCC(O)COc2ccccc2)CC1.O=C(O)/C=C\C(=O)O (centres undefined),PFA,[14],-24
O=C(O)/C=C\C(=O)O.O=C(O)/C=C\C(=O)O.OC(CCN1CCN(c2ccccn2)CC1)COc1ccccc1 (centres undefined),PFA,[15],-39
same,PFA,[16],-70
Cc1cc(Cl)ccc1OCC(O)CCN1CCN(c2ccccc2)CC1.Cl.Cl (centres undefined),PFA,[17],-50
same,PFA,[18],-69
same,PFA,[19],22
Cl.Cl.OC(CCN1CCN(c2ccccc2)CC1)COc1ccc(Cl)c(Cl)c1 (centres undefined),PFA,[20],-49
same,PFA,[21],-25
Cl.Cl.OC(CCN1CCN(c2ccccn2)CC1)COc1ccc(Cl)cc1 (centres undefined),PFA,[22],-48
same,PFA,[23],-13
same,PFA,[24],-78
same,ED50,[7],10.2 mg/kg
Cl.Cl.OC(CCN1CCN(c2ccc(Cl)cc2)CC1)COc1ccc(Cl)cc1 (centres undefined),PFA,[25],-5
same,PFA,[26],-54
Cc1cc(OCC(O)CCN2CCN(c3ccc(F)cc3)CC2)ccc1Cl.Cl.Cl (centres undefined),PFA,[27],-41
same,PFA,[28],-74
OC(CCN1CCC(c2ccccc2)CC1)COc1ccccc1 (centres undefined),PFA,[29],-29
OC(CCN1CCN(c2ccccc2)CC1)COc1ccc(F)cc1 (centres undefined),PFA,[30],-73
same,PFA,[31],-43
